In ChEMBL document CHEMBL4270616, “Asymmetrical meta-methoxylated diarylpentanoids: Rational design, synthesis and anti-cancer evaluation in-vitro” (Eur J Med Chem, 2018):

What was measured:
[1] = system: SW-620; experiment: Cytotoxicity against human SW620 cells after 72 hrs by MTT assay; type: functional, cell-based; conditions: SW-620, 72 h
How it was run: (§1)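 Tumour lines kept in DMEM with 10% FBS and 1% penicillin/streptomycin at 37°C, 5% CO2. Seeded at 1500-5000 cells/well by doubling time and size, 24 h, then compound in DMSO-containing medium (final DMSO 0.1%) for 72 h. MTT (5 mg/mL) 4 h at 37°C, DMSO solubilisation, absorbance at 570 nm.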

[2] = system: A549; experiment: Cytotoxicity against human A549 cells after 72 hrs by MTT assay; type: functional, cell-based; conditions: A549, 72 h; how it was run: as §1
[3] = Cytotoxicity against human EJ28 cells after 72 hrs by MTT assay; type: functional, cell-based; conditions: EJ-28, 72 h; how it was run: as §1
[4] = system: HT-1080; experiment: Cytotoxicity against human HT1080 cells after 72 hrs by MTT assay; type: functional, cell-based; conditions: HT-1080, 72 h; how it was run: as §1
[5] = system: MCF7; experiment: Cytotoxicity against human MCF7 cells after 72 hrs by MTT assay; type: functional, cell-based; conditions: MCF7, 72 h; how it was run: as §1
[6] = system: NHDF; experiment: Cytotoxicity against NHDF after 72 hrs by MTT assay; type: cell-based; conditions: Homo sapiens
How it was run: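 NHDF grown in DMEM with 5% FBS at 37°C, 5% CO2. Seeded at 1500-5000 cells/well, 24 h, then compound added in DMSO-containing medium (final DMSO 0.1%) for 72 h. MTT (5 mg/mL in medium) added for 4 h at 37°C, formazan dissolved in DMSO, absorbance read at 570 nm.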

[7] = system: SW-620; experiment: Cytotoxicity against human SW620 cells assessed as inhibition of cell proliferation at 20 uM after 72 hrs by MTT assay relative to control; type: functional; conditions: SW-620, 72 h
How it was run: (§2)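 Single-concentration screen at 20 μM with 72 h exposure in DMEM with 10% FBS, final DMSO 0.1%. Read-out was MTT (5 mg/mL, 4 h, 37°C), DMSO solubilisation and absorbance at 570 nm, expressed as percent inhibition. Lines reaching a threshold percentage went on to IC50 determination.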

[8] = system: A549; experiment: Cytotoxicity against human A549 cells assessed as inhibition of cell proliferation at 20 uM after 72 hrs by MTT assay relative to control; type: functional; conditions: A549, 72 h; how it was run: as §2
[9] = Cytotoxicity against human EJ28 cells assessed as inhibition of cell proliferation at 20 uM after 72 hrs by MTT assay relative to control; type: functional; conditions: EJ-28, 72 h; how it was run: as §2
[10] = system: HT-1080; experiment: Cytotoxicity against human HT1080 cells assessed as inhibition of cell proliferation at 20 uM after 72 hrs by MTT assay relative to control; type: functional; conditions: HT-1080, 72 h; how it was run: as §2
[11] = system: MCF7; experiment: Cytotoxicity against human MCF7 cells assessed as inhibition of cell proliferation at 20 uM after 72 hrs by MTT assay relative to control; type: functional; conditions: MCF7, 72 h; how it was run: as §2

Structure (SMILES)	IC50 [1] [µM]	IC50 [2] [µM]	IC50 [3] [µM]	IC50 [4] [µM]	IC50 [5] [µM]	IC50 [6] [µM]	inhibition at 20 µM [7] [%]	inhibition at 20 µM [8] [%]	inhibition at 20 µM [9] [%]	inhibition at 20 µM [10] [%]	inhibition at 20 µM [11] [%]
COc1ccc(/C=C2\CCC/C(=C\c3ccc(Cl)cc3Cl)C2=O)cc1OC	10.3	> 20	12.4	10.5	16.2	> 50	> 50	> 50	> 50	> 50	> 50
COc1ccc(/C=C2\CCC/C(=C\c3ccc(Cl)c(Cl)c3)C2=O)cc1OC	4	6.9	3.4	3.1	4.4	10.1	> 50	> 50	> 50	> 50	> 50
COc1cccc(/C=C2\CCC/C(=C\c3cccc(OC)c3OC)C2=O)c1OC	8.3	11.4	8.4	6.1	5	31	> 50	> 50	> 50	> 50	> 50
COc1ccc(/C=C2\CCC/C(=C\c3ccc(O)c(O)c3)C2=O)cc1OC	10.5	> 20	12.1	4.2	14.4	25.2	> 50	> 50	> 50	> 50	> 50
COc1cccc(/C=C2\CCC/C(=C\c3cccc(Cl)c3Cl)C2=O)c1OC	16.3	> 20	18.1	19.3	> 20	> 50	> 50	> 50	> 50	> 50	> 50
COc1cccc(/C=C2\CCC/C(=C\c3ccc(O)c(Cl)c3)C2=O)c1OC	16.8	> 20	18.3	14.3	16.4	39.5	> 50	> 50	> 50	> 50	> 50
COc1ccccc1/C=C1\CCC/C(=C\c2ccc(OC)c(OC)c2)C1=O	7.8	> 20	8.1	8.1	8	18.1	> 50	> 50	> 50	> 50	> 50
